Among the data in ChEMBL document CHEMBL1138577, “Design, synthesis of 8-alkoxy-5,6-dihydro-[1,2,4]triazino[4,3-a]quinolin-1-ones with anticonvulsant activity” (Eur J Med Chem, 2009) are ED50, TD50 and PI values, retold here.

In data set [1] the test system is Mus musculus. The experiment in a line: Anticonvulsant activity in ip dosed C57B/6 mouse assessed as protection against maximal electroshock-induced seizures administered before 30 mins of MES induction. The class given is functional. Conditions: C57B/6, ip, 0.5 h. An outline of the steps: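 Compound in polyethyleneglycol-400 given ip to C57B/6 mice (18–25 g, 10 per group) over a dose range. 30 min post-dose, 60-Hz alternating current, 50 mA, applied via corneal electrodes for 0.2 s. Protection scored as abolition of hind-leg tonic maximal extension; doses spanning 10–90% protection used to derive ED50.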
Background: The maximal electroshock test induces tonic seizures with an electrical stimulus.

A short description of data set [2]: Neurotoxicity in C57B/6 mouse assessed as inability to maintain equilibrium on 1-in diameter rod for 1 min after 30 mins by rotarod test. The class given is toxicity, organism-based. Conditions: in vivo. An outline of the steps:
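Rotarod neurotoxicity: C57B/6 mice (18–25 g, groups of 10) dosed ip with compound in polyethyleneglycol-400 over a dose range; 30 min later placed on 1-in. knurled rod rotating at 6 rpm for 1 min. Toxicity = failure to keep equilibrium in each of three trials; doses spanning 10–90% used for TD50.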
In general terms: In the rotarod test animals must keep their balance on a rotating rod.

Data set [3] is filed under the species Mus musculus. In words: Protective index, ratio of TD50 for neurotoxicity in C57B/6 mouse to ED50 for anticonvulsant activity in C57B/6 mouse. In kind it is functional. An outline of the steps: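 PI computed as TD50 (rotarod neurotoxicity) divided by ED50 (MES test), both in ip-dosed C57B/6 mice, compounds in PEG-400, tested 30 min post-dose.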
Data set [4] relates to Mus musculus. In words: Anticonvulsant activity in ip dosed C57B/6 mouse assessed as protection against strychnine-induced seizures administered before 30 mins of strychnine induction measured for 30 mins. In kind it is functional, organism-based. The gist of the method:
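C57B/6 mice (18–25 g, groups of 10) received compound ip in polyethyleneglycol-400; 30 min later strychnine chlorhydrate in saline (1.2 mg/mL, 1 mL/kg) given sc, a dose convulsing all naïve animals. Mice observed individually for 30 min.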

The subject of data set [5] is Mus musculus. The experiment in a line: Anticonvulsant activity in ip dosed C57B/6 mouse assessed as protection against pentylenetetrazole-induced seizures administered before 30 mins of pentylenetetrazole induction. In kind it is functional. To be noted: C57B/6, ip, 0.5 h. An outline of the steps:
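Pentylenetetrazole 85 mg/kg sc, a dose convulsing 100% of naïve animals, given 30 min after ip compound (PEG-400 vehicle, several doses) to C57B/6 mice, 18–25 g, groups of 10. ED50 calculated as dose preventing tonic convulsions in 50% of animals.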

For data set [6], the system named is Mus musculus. In words: Anticonvulsant activity in ip dosed C57B/6 mouse assessed as protection against thiosemicarbazide-induced seizures administered before 30 mins of thiosemicarbazide induction measured after 1 hr. The class given is functional. To be noted: C57B/6, ip. The gist of the method: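 Thiosemicarbazide 50 mg/kg ip, a dose convulsing 100% of animals, given 30 min after ip test compound (PEG-400, various doses) to C57B/6 mice (18–25 g, n=10/group). Tonic convulsions scored; ED50 calculated as dose preventing them in 50% of treated animals.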

Data set [7] deals with Mus musculus. The experiment in a line: Anticonvulsant activity in ip dosed C57B/6 mouse assessed as protection against isoniazid-induced seizures administered before 30 mins of isoniazid induction measured for 1 hr. In kind it is functional. Conditions: C57B/6, ip. The gist of the method: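 Mice (C57B/6, 18–25 g; n=10 per group) dosed ip with compound in PEG-400 at several doses, then challenged 30 min later with isoniazid 250 mg/kg ip, a dose convulsing all naïve animals. Housed singly and watched 1 h for tonic convulsions; ED50 = dose preventing them in 50% of animals.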

The test system of data set [8] is Mus musculus. In words: Anticonvulsant activity in ip dosed C57B/6 mouse assessed as protection against 3 mercaptopropionic acid-induced seizures administered before 30 mins of 3 mercaptopropionic acid induction measured after 1 hr. The class given is functional. To be noted: C57B/6, ip. An outline of the steps: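 C57B/6 mice (18–25 g), groups of 10, given test compound ip in polyethyleneglycol-400 across a dose range; 30 min later 3-MP 40 mg/kg in saline injected sc. Endpoint: prevention of tonic convulsions; ED50 calculated as dose protecting 50% of animals.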

The source made the active and inactive calls. No cut-off for these calls is given here. A value given as a limit tells only on which side of the number the result lay.

One may read the ED50 as the midpoint of the dose-response relation. As to `CCCOc1ccc2c(c1)CCc1nncc(=O)n1-2`, the ED50 in the data set with Mus musculus [1] is 32.9 mg/kg.
For `COc1ccc(COc2ccc3c(c2)CCc2nncc(=O)n2-3)cc1`, the median effective dose (ED50) in the data set on Mus musculus [1] was 56.8 mg/kg.
The same measure, in the same setting: as for `COc1ccc(COc2ccc3c(c2)CCc2nncc(=O)n2-3)cc1OC`, the figure is 45.6 mg/kg.
Still for that read-out and setting: next, `O=c1cnnc2n1-c1ccc(OCc3ccccc3F)cc1CC2`: 23.7 mg/kg.
On to `Cc1nnc2n(c1=O)-c1ccc(OCc3ccccc3)cc1CC2`, for which the ED50 in the data set on Mus musculus [1] was > 100 mg/kg.
The same measure, in the same setting: next, `CCOc1ccc2c(c1)CCc1nncc(=O)n1-2`: 39.4 mg/kg.
What is called TD50 is the dose at which the toxic effect under study appears in half of the subjects. Turning to `O=c1cnnc2n1-c1ccc(OCc3ccccc3Br)cc1CC2`, the TD50 at 30 min in data set [2] stood at 132 mg/kg. The ED50 in the data set on Mus musculus [1] was found to be 16.4 mg/kg. For the same compound, the PI in the data set listed under Mus musculus [3] came to 8.
Take `O=c1cnnc2n1-c1ccc(OCc3cccc(Cl)c3)cc1CC2`: the ED50 result in the data set with Mus musculus [4] was “inactive”. In addition, the 50% effective dose (ED50) with Mus musculus [5] was 11.3 mg/kg; in the data set with Mus musculus [6], 15.8 mg/kg; with Mus musculus [1], 22.8 mg/kg; in the data set on Mus musculus [7], 19.7 mg/kg; with Mus musculus [8], 11.8 mg/kg.
Regarding `CCCCCCOc1ccc2c(c1)CCc1nncc(=O)n1-2`, the TD50 at 30 min in data set [2] came out at 82.2 mg/kg. Moreover, in the data set on Mus musculus [1], the median effective dose (ED50) was determined as 19.7 mg/kg. Further, the PI in the data set listed under Mus musculus [3] came to 4.2.
Regarding `O=c1cnnc2n1-c1ccc(OCc3ccccc3)cc1CC2`, the ED50 with Mus musculus [1] came to 22.8 mg/kg.
The same measure, in the same setting: next, `O=c1cnnc2n1-c1ccc(OCc3ccc(Cl)cc3Cl)cc1CC2`: 26.4 mg/kg; `CCCCCCCCCCCCOc1ccc2c(c1)CCc1nncc(=O)n1-2`: 54.8 mg/kg.
On the same count and under the same terms, next, `O=c1cnnc2n1-c1ccc(OCc3cccc(F)c3)cc1CC2`: 31.7 mg/kg.
For `c1ccc(COc2ccc3c(c2)CCc2nncn2-3)cc1`, the median effective dose (ED50) in the data set on Mus musculus [5] stood at 24 mg/kg.
As for `CCCCCOc1ccc2c(c1)CCc1nncc(=O)n1-2`, the ED50 with Mus musculus [1] worked out at 21.9 mg/kg.
As for `CCCCOc1ccc2c(c1)CCc1nncc(=O)n1-2`, the 50% effective dose (ED50) with Mus musculus [1] was 22.7 mg/kg.
As for `O=c1cnnc2n1-c1ccc(OCc3ccccc3Cl)cc1CC2`, in data set [2], the TD50 at 30 min came to 106 mg/kg. Further, the ED50 in the data set on Mus musculus [1] was 13.7 mg/kg. Moreover, the PI in the data set listed under Mus musculus [3] came out at 7.7.
Regarding `O=c1cnnc2n1-c1ccc(OCc3c(Cl)cccc3Cl)cc1CC2`, the 50% effective dose (ED50) in the data set with Mus musculus [1] turned out to be 20.5 mg/kg.
Take `O=c1cnnc2n1-c1ccc(OCc3ccc(F)cc3)cc1CC2`: the ED50 in the data set on Mus musculus [1] is 38 mg/kg.
With `O=C1CCc2cc(OCc3ccccc3)ccc2N1`, the ED50 in the data set on Mus musculus [1] turned out to be 29.6 mg/kg.
For the compound `CCCCCCOc1ccc2c(c1)CCc1nnc(C)c(=O)n1-2`, the ED50 in the data set with Mus musculus [1] was > 100 mg/kg.
With `NC(=O)N1c2ccccc2C=Cc2ccccc21` [CARBAMAZEPINE], the ED50 result in the data set with Mus musculus [4] was “inactive”. The PI in the data set listed under Mus musculus [3] worked out at 6.4.
Regarding `CCCCCCCCOc1ccc2c(c1)CCc1nncc(=O)n1-2`, the TD50 at 30 min in data set [2] amounted to 98.6 mg/kg. Further, the median effective dose (ED50) in the data set on Mus musculus [1] was 12.7 mg/kg. Further, in the data set listed under Mus musculus [3], the PI worked out at 7.76.
`O=c1cnnc2n1-c1ccc(OCc3ccc(Cl)cc3)cc1CC2`: in the data set on Mus musculus [1], the ED50 was 32.9 mg/kg.
`CCCCCCCOc1ccc2c(c1)CCc1nncc(=O)n1-2`: the TD50 at 30 min in data set [2] came to 114 mg/kg. Also, the 50% effective dose (ED50) in the data set on Mus musculus [1] stood at 11.4 mg/kg. The PI in the data set listed under Mus musculus [3] is on record as 10.
Take `O=c1cnnc2n1-c1ccc(OCc3ccc(Br)cc3)cc1CC2`: in the data set with Mus musculus [1], the ED50 is 64.2 mg/kg.
The same measure, in the same setting: next, `Cc1ccc(COc2ccc3c(c2)CCc2nncc(=O)n2-3)cc1`: 27.4 mg/kg.
